An excerpt weighted towards active compounds, which were near 2.9% of everything screened.
OX1R antag-1 = antagonists of human orexin 1 receptor (OX1R) | O43613 | inhibition, % at 6.6 µM | OX1R-expressing cells, FRET antagonist read-out | actives 1.8% (n = 330,000); in the data active means inhibition mostly above about 38%, no sharp cut-off; inactive means mostly below about 40%
Target sequence (O43613 whole entry, looked up): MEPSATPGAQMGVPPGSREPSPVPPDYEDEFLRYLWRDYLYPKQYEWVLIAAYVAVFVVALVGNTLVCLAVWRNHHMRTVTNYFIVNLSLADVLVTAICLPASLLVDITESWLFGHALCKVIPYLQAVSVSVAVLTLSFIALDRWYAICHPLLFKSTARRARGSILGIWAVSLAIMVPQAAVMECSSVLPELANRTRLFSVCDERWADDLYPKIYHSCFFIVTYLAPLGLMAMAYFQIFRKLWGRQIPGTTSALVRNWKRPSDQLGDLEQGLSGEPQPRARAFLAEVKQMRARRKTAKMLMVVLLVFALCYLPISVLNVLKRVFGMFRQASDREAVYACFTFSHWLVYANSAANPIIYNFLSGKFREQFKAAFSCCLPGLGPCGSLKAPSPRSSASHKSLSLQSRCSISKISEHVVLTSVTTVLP
CHO parental Ca = counter-screen: ATP calcium response change in parental CHO cells; parental CHO-K1, ATP-induced calcium, Fluo-8 fluorescence; inhibition, % at 5.6 µM; actives 0.63% (n = 330,000);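 active means inhibition above that plate's mean sample inhibition plus 3 SD, cut at about 26% in these data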
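material = parental CHO cells | also added = ATP as calcium-mobilizing challenge | dosing = single point at 5.6 µM | detection = intracellular calcium via Fluo-8 no-wash fluorescent dye | read-out = % inhibition | benchmarks = low control ATP plus DMSO, high control DMSO only | repeats = one well per compound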
OX1R antag-2 = blocks the human orexin 1 receptor; actives 0.43% (n = 330,000); AID 434989; O43613; inhibition, % at 5 µM; CHO/OX1R cells, Fluo-8 calcium fluorescence, orexin A;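 active means inhibition above its plate's threshold, mean inhibition of all tested compounds on the plate plus 3 SD, cut at about 37% in these data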
CHO-K1 Ca PAM = counter-screen for M1 PAMs: effect in parental CHO-K1 cells. ATP EC20, Fluo-8 calcium fluorescence; 0% at ATP EC20, 100% at ATP max. activation, % at 3 µM. actives 0.02% (n = 360,000). AID 602247;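 active means activation above the run cutoff, the mean activation of all test compounds plus 3 SD, cut at about 40% in these data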;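 further: peak over basal fluorescence ratio in a 140 s read after ATP addition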
CHO-K1 Ca antag = counter-screen for M1 antagonists: effect in parental CHO-K1 cells. actives 0.6% (n = 360,000). AID 602250. inhibition, % at 3 µM. ATP-induced calcium, Fluo-8 fluorescence;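 active means inhibition above a per-plate cutoff, the plate's mean sample inhibition plus 3 SD, cut at about 24% in these data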
CHO-K1 Ca ag = counter-screen for M1 agonists: effect in parental CHO-K1 cells | Fluo-8 calcium fluorescence; scaled to maximal ATP response, vehicle zero | activation, % at 3 µM | actives 0.48% (n = 360,000); in the data active means activation above about 15%;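 further: untransfected CHO-K1 host cells lacking M1 receptor as counterscreen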
OX1R HTRF confirm = OX1R (human) antagonism, HTRF confirmed; OX1R-expressing cells, HTRF antagonist assay; shares compounds with OX1R antag-1; AID 492964; inhibition, % at 6.6 µM; actives 49% (n = 1,800); in the data active means inhibition above about 55%;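 further: CHO cells expressing OX1R stimulated with orexin A at about EC80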
CHO-K1 HTRF = counter-screen: parental CHO-K1 HTRF response; shares compounds with OX1R antag-1; parental CHO-K1 cells, HTRF counterscreen; inhibition, % at 6.6 µM; actives 48% (n = 1,800); in the data active means inhibition above about 17%
Numbers stand for hits; i = inactive; nt = not tested or not shown.

SMILES | OX1R antag-1 | CHO parental Ca | OX1R antag-2 | CHO-K1 Ca PAM | CHO-K1 Ca antag | CHO-K1 Ca ag | OX1R HTRF confirm | CHO-K1 HTRF
c1ccc2c(c1)oc1c(NCc3ccc4c(c3)OCO4)ncnc12 | 88.5 | i | i | i | i | i | 81.8 | i
CCCCCCC(=O)N=Nc1c(O)[nH]c2ccc([N+](=O)[O-])cc12 | i | i | i | i | i | i | nt | nt
CCC(C)(C(=O)NC1CCCCC1)N(CC1CCCO1)C(=O)Cc1cccs1 (stereo not drawn) | i | i | i | i | i | i | nt | nt
CC(C)CN1C(=O)C(=O)N(CC(=O)N2c3ccccc3NC(=O)CC2C)C1=O (stereo not drawn) | nt | nt | nt | i | i | i | nt | nt
Cc1cc2c(cc1S(=O)(=O)N1CCN(c3ccc(Cl)cc3)CC1)OCCN2C | i | i | i | i | i | i | nt | nt
CCN(Cc1ccccc1)C(=O)COC(=O)c1cc(S(=O)(=O)Nc2c(C)n(C)n(-c3ccccc3)c2=O)ccc1C | 81 | i | i | i | i | i | 74 | i
Cc1cccc(NC(=O)Nc2cccc(C#N)c2)n1 | 90.9 | i | i | i | i | i | i | i
C=CCOc1ccc(CNc2ccc3[nH]c(=O)[nH]c3c2)cc1OCC | 112 | i | i | i | i | i | i | i
COc1ccc(C2CC(C)=C(C#N)S(=O)(=O)C2C#N)cc1 (stereo not drawn) | i | i | i | i | i | i | nt | nt
CCCCN(CC)CCCNC(=O)c1cc2cc3ccc(OC)cc3nc2o1 | 104 | i | i | i | i | i | i | 49
C/C(=C\C(=O)c1ccncc1)Nc1ccccc1O | 91 | i | i | i | i | i | i | i
COc1ccc(CCn2c(=N)c(C(=O)NC3CCCCC3)cc3c(=O)n4ccccc4nc32)cc1 | i | i | i | i | i | i | nt | nt
CCCN1CCC(=NNc2ccc(S(N)(=O)=O)cc2[N+](=O)[O-])CC1 | 85 | i | i | i | i | i | i | 56
O=C(O)c1ccc(Nc2cc(Cl)c3nonc3c2[N+](=O)[O-])cc1 | 96 | i | i | i | i | i | 62 | 98
Cc1ccnc(-n2c(CCN3C(=O)c4ccccc4C3=O)nc3ccccc3c2=O)c1 | i | i | i | i | i | i | nt | nt
Brc1ccc(-c2nc(-c3ccncc3)no2)cc1 | i | i | i | i | i | i | nt | nt
OC[C@@H]1CN(Cc2ccc3c(c2)OCO3)C[C@H](n2cnc3c(NC4CCC4)ncnc32)O1 | nt | nt | nt | i | i | i | nt | nt
Cc1onc(-c2ccccc2Cl)c1C(=O)NCc1nnnn1-c1ccc(F)c(F)c1 | nt | nt | nt | i | i | i | nt | nt
O=C(N/N=C/c1ccccn1)c1cc([N+](=O)[O-])cc([N+](=O)[O-])c1 | 90.9 | i | i | i | i | i | 58.7 | 42.2
Cc1cccnc1-n1c(CCN2C(=O)c3ccccc3C2=O)nc2ccccc2c1=O | 92 | i | i | i | i | i | 85 | i
CCOCCCN(C(=O)CCC(=O)Nc1cc(C)on1)C(C(=O)NC(C)(C)C)c1ccccc1Cl (stereo not drawn) | i | i | i | i | i | i | nt | nt
COc1ccc(OC)c(N/C(C)=C/C(=O)c2ccncc2)c1 | i | i | i | i | i | i | nt | nt
COc1ccc(CNc2nc3ccccc3n2C)c(OC)c1 | i | i | i | i | i | i | nt | nt
CCOC(=O)c1ccc([N+](=O)[O-])cc1NC(C)=O | 82.8 | i | i | i | i | i | i | 43.7
Cc1ccc(C(C)C)c(OCCNC(=O)c2cncc(Br)c2)c1 | i | i | i | i | i | i | nt | nt
SMILES | OX1R antag-1 | CHO parental Ca | OX1R antag-2 | CHO-K1 Ca PAM | CHO-K1 Ca antag | CHO-K1 Ca ag | OX1R HTRF confirm | CHO-K1 HTRF
CNc1c(C(=O)O)ccc2c1C(=O)c1ccccc1C2=O | 111 | i | i | i | i | i | 62 | 86
COc1ccccc1OCCCOc1ccc(/C=C2\SC(=O)NC2=O)cc1OC | 77.8 | i | i | i | i | i | 69.8 | i
O=C(O)c1cccc(Nc2ccc3nonc3c2[N+](=O)[O-])c1 | 92 | i | i | i | i | i | 58 | 97
CC(=O)NC1(C(F)(F)F)N=C(c2ccccc2)NC1=O (stereo not drawn) | i | i | i | i | i | i | nt | nt
CC(C)(C)C(=O)N1CCN(c2ccc(NC(=O)c3ccc([N+](=O)[O-])o3)cc2)CC1 | 78.2 | i | i | i | i | i | i | i
Nc1ncc(-c2ccc([N+](=O)[O-])cc2)cn1 | 104.6 | i | i | i | i | i | i | 41.5

Compound activity deposited in PubChem BioAssay by The Scripps Research Institute Molecular Screening Center.
